# ChEMBL document CHEMBL1123757, “Selective thromboxane synthetase inhibitors and antihypertensive agents. New derivatives of 4-hydrazino-5H-pyridazino[4,5-b]indole, 4-hydrazinopyridazino[4,5-a]indole, and related compounds” (J Med Chem, 1987)
# Calls of active or inactive are those of the source. The rule behind the calls is not given here.
# How the values were obtained:
# [1] = species: Rattus norvegicus; conditions: Heart, 1 mg/kg
# [2] = tested on: Rattus norvegicus; assay: Antihypertensive activity in spontaneously hypertensive rats (SHR) measured by percentage fall in cardiac rhythm (CR) at 1 mg/kg administered intraperitoneally at 3 h; format: functional, Heart; conditions: route intraperitoneal
# Summary of the method: (§1)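 Unanesthetized Okamoto-strain SHR, male and female, 8 weeks old, 300–350 g, systolic pressure ≥190 mmHg, heart rate 400–650 beats/min; five animals per dose. Given ip at 2.5 mL/kg, dissolved or suspended in normal saline or saline with 0.2% (carboxymethyl)cellulose and 1.0% Tween 80. Tail AP and CR recorded by mechanical transduction at set times; reported as percentage fall from control.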
# [3] = species: Homo sapiens; conditions: 10e-5 M
# [4] = tested on: Rattus norvegicus; assay: Percent fall in systolic blood pressure, directly measured on carotid (iv on the jugular vein) of spontaneously hypertensive rats at 1 mg/kg after 120 minutes; format: functional, Artery
# Summary of the method: (§2)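 Anesthetized (sodium pentobarbital, 70 mg/kg) male and female Okamoto SHR, 8 weeks old, 300–350 g. Given iv into the jugular vein in normal saline. Arterial pressure and cardiac rhythm are recorded directly from the carotid by polygraph at set times after dosing. Each is expressed as percent change from the pre-dose control value.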
# [5] = tested on: Rattus norvegicus; assay: Antihypertensive activity in spontaneously hypertensive rats (SHR) measured by percentage fall in arterial pressure (AP) at 1 mg/kg administered intraperitoneally at 1 h; format: functional, Artery; conditions: route intraperitoneal
# Summary of the method: as §1
# [6] = tested on: Rattus norvegicus; assay: Percent fall in systolic blood pressure, directly measured on carotid (iv on the jugular vein) of spontaneously hypertensive rats at 1 mg/kg after 30 minutes; format: functional, Artery
# Summary of the method: as §2
# [7] = species: Homo sapiens; assay: In vitro inhibition of platelet aggregation induced by ADP-II (PRP incubated for 5 minutes at 37 degree C) at 10e-5 M;No significance; format: functional
# Summary of the method: (§3)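 Human venous blood anticoagulated with 3.8% sodium citrate (1:9). PRP from centrifugation at 800 rpm for 10 min at room temperature. Count adjusted with PPP to […]. Compound in saline with 10% ethylene glycol is added to PRP and incubated at 37 °C before the agonist. Agonists: ADP 2×10^-5 M, AA 0.6 mM, PGH2 2.8 μM, adrenaline 0.6 μM. Born absorbance aggregometry; n = 5.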
# [8] = tested on: Rattus norvegicus; assay: Percent fall in systolic blood pressure, directly measured on carotid (iv on the jugular vein) of spontaneously hypertensive rats at 1 mg/kg after 75 minutes; format: functional, Artery
# Summary of the method: as §2
# [9] = tested on: Rattus norvegicus; assay: Antihypertensive activity in spontaneously hypertensive rats (SHR) measured by percentage fall in cardiac rhythm (CR) at 1 mg/kg administered intraperitoneally at 5 h; format: functional, Heart; conditions: route intraperitoneal
# Summary of the method: as §1
# [10] = species: Rattus norvegicus; conditions: Heart, 1 mg/kg; remark: listed apart in the source
# [11] = tested on: Rattus norvegicus; assay: Percent fall in systolic blood pressure, directly measured on carotid (iv on the jugular vein) of spontaneously hypertensive rats at 1 mg/kg after 5 minutes; format: functional, Artery
# Summary of the method: as §2
# [12] = species: Cavia porcellus; conditions: 30 mg/kg
# [13] = tested on: Rattus norvegicus; assay: Percent fall in systolic blood pressure, directly measured on carotid (iv on the jugular vein) of spontaneously hypertensive rats at 1 mg/kg after 15 minutes; format: functional, Artery
# Summary of the method: as §2
# [14] = species: Cavia porcellus; conditions: 30 mg/kg; remark: listed apart in the source
# [15] = species: Homo sapiens; assay: In vitro inhibition of platelet aggregation induced by AA (PRP incubated for 60 minutes at 37 degree C) at 10e-5 M;No significance; format: functional
# Summary of the method: as §3
# [16] = species: Cavia porcellus; conditions: 50 mg/kg
# [17] = tested on: Rattus norvegicus; assay: Antihypertensive activity in spontaneously hypertensive rats (SHR) measured by percentage fall in arterial pressure (AP) at 1 mg/kg administered intraperitoneally at 24 h;No significance; format: functional, organism-based; set-up: dose 1 mg/kg; conditions: Artery
# Summary of the method: as §1
# [18] = species: Cavia porcellus; conditions: 100 mg/kg
# [19] = species: Rattus norvegicus; conditions: Artery, 1 mg/kg
# [20] = species: Cavia porcellus; conditions: 50 mg/kg; remark: listed apart in the source
# [21] = tested on: Rattus norvegicus; assay: Percent fall in systolic blood pressure, directly measured on carotid (iv on the jugular vein) of spontaneously hypertensive rats at 1 mg/kg after 60 minutes; format: functional, Artery
# Summary of the method: as §2
# [22] = tested on: Rattus norvegicus; assay: Antihypertensive activity in spontaneously hypertensive rats (SHR) measured by percentage fall in arterial pressure (AP) at 1 mg/kg administered intraperitoneally at 3 h; format: functional, Artery; conditions: route intraperitoneal
# Summary of the method: as §1
# [23] = species: Rattus norvegicus; conditions: Heart, 1 mg/kg; remark: listed apart in the source
# [24] = species: Homo sapiens; conditions: 10e-5 M; remark: listed apart in the source
# [25] = tested on: Rattus norvegicus; assay: Antihypertensive activity in spontaneously hypertensive rats (SHR) measured by percentage fall in cardiac rhythm (CR) at 1 mg/kg administered intraperitoneally at 1 h; format: functional, Heart; conditions: route intraperitoneal
# Summary of the method: as §1
# [26] = tested on: Cavia porcellus; assay: Ex vivo inhibition of platelet aggregation induced by AA at 100 mg/kg; format: functional
# Summary of the method: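 Fasted male or female guinea pigs (250–300 g, five per group) dosed orally in normal saline or saline with 0.2% (carboxymethyl)cellulose/1.0% Tween 80; controls given vehicle. Under ether, cardiac blood collected into 3.8% citrate. PRP adjusted to […] and aggregation induced by ADP (second wave) or AA, read by absorbance aggregometry. PGE2 and TXB2 measured by RIA.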
# [27] = species: Rattus norvegicus; conditions: Heart, 1 mg/kg; remark: listed apart in the source
# [28] = species: Rattus norvegicus; conditions: Artery, 1 mg/kg; remark: listed apart in the source
# [29] = tested on: Rattus norvegicus; assay: Percent increase in cardiac rhythm, directly measured on carotid (iv on the jugular vein) of spontaneously hypertensive rats at 1 mg/kg after 30 minutes; conditions: Heart, 0.5 h, read-out: Inhibition
structure (smiles),measurement,setting,value
Cl.NNc1nncc2ccccc12 [HYDRALAZINE HYDROCHLORIDE],Decrease in blood pressure,[1],inactive
same,Decrease in CR,[2],-5%
same,Increase,[3],inactive
same,Decrease in blood pressure,[4],20%
same,Decrease in AP,[5],20%
same,Decrease in blood pressure,[6],48%
same,inhibition,[7],inactive
same,Decrease in blood pressure,[8],60%
same,Decrease in CR,[9],-2%
same,inhibition,[10],inactive
same,Decrease in blood pressure,[11],40%
same,inhibition,[12],inactive
same,Decrease in blood pressure,[13],48%
same,inhibition,[14],inactive
same,inhibition,[15],inactive
same,inhibition,[16],inactive
same,Decrease in AP,[17],inactive
same,Inhibition %,[18],inactive
same,inhibition,[19],inactive
same,inhibition,[20],inactive
same,Decrease in blood pressure,[21],52%
same,Decrease in AP,[22],20%
same,inhibition,[23],inactive
same,inhibition,[24],inactive
same,Decrease in CR,[25],-7%
same,inhibition in vivo at 100 mg/kg,[26],75%
same,Decrease in CR,[27],inactive
same,Decrease in blood pressure,[28],inactive
same,inhibition in vivo at 1 mg/kg,[29],20%
